ChEMBL document CHEMBL1129383, “Potent immunosuppressants, 2-alkyl-2-aminopropane-1,3-diols” (J Med Chem, 1996)
Blank lines part the entries; values can stand above or below the compound they belong to.

Key:
[1] = Immunosuppressive activity on mouse allogenic MLR in vitro; format: functional
How it was run: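 Responders were BALB/c spleen cells (5 × 10⁵, H-2^d). Stimulators were an equal number of C57BL/6 spleen cells (H-2^b) treated with mitomycin C for 30 min at 37 °C. Co-culture in RPMI 1640 with 5 × 10⁻⁵ M 2-mercaptoethanol, 10% FCS and varied compound, 4 days at 37 °C, 5% CO₂. Proliferation read by MTT. IC50 is the mean of triplicates.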

Mus musculus = organism: Mus musculus; assay: Effect of compound on IL-2 production from alloantigen-stimulated mouse spleen cells; format: functional, cell-based
How it was run: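 BALB/c spleen cells at 5×10^6 cells/mL co-cultured with an equal number of mitomycin C-pretreated C57BL/6 spleen cells, with or without test compound, in RPMI 1640 with 5×10^-5 M 2-mercaptoethanol and 10% FCS; 48 h at 37 °C. Supernatant IL-2 activity measured by IL-2-dependent CTLL-2 proliferation, given in units/mL.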

Rattus norvegicus [2] = assay: Mean survival time of rats after skin allograft (intraperitoneal administration) at 3 mg/kg; format: functional
How it was run: (§1)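 LEW rat (male, 4 wk) dorsal skin grafted onto lateral thorax of F344 rats (male, 4 wk). Compounds in 20% (hydroxypropyl)-β-cyclodextrin given ip daily for 10 days from transplant day. Grafts inspected daily until rejection (>90% necrosis of graft epithelium); mean survival time in days ± SD, n = 4–5, Mann-Whitney U test. "Toxic" means animals died.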

Rattus norvegicus [3] = assay: Mean survival time of rats after skin allograft (intraperitoneal administration) at 10 mg/kg; toxic - animals died; format: ADME, organism-based; design: dose 10 mg/kg, route intraperitoneal; conditions: in vivo, ip; how it was run: as §1
Rattus norvegicus [4] = assay: Mean survival time of rats after skin allograft (oral administration) at 0.1 mg/kg; format: functional
How it was run: as §1, with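 “5% (hydroxypropyl)methylcellulose” for “20% (hydroxypropyl)-β-cyclodextrin”, “orally,” for “ip”, “SD.” for “SD, n = 4–5, Mann-Whitney U test.”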

Rattus norvegicus [5] = assay: Mean survival time of rats after skin allograft (oral administration) at 0.3 mg/kg; format: functional
How it was run: as §1, with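 “5% (hydroxypropyl)methylcellulose” for “20% (hydroxypropyl)-β-cyclodextrin”, “orally,” for “ip”, “SD.” for “SD, n = 4–5, Mann-Whitney U test.”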

Rattus norvegicus [6] = assay: Mean survival time of rats after skin allograft (oral administration) at 100 mg/kg; toxic - animals died; format: ADME, organism-based; design: dose 100 mg/kg, route oral; conditions: in vivo
How it was run: as §1, with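 “5% (hydroxypropyl)methylcellulose” for “20% (hydroxypropyl)-β-cyclodextrin”, “orally,” for “ip”, “SD.” for “SD, n = 4–5, Mann-Whitney U test.”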

Rattus norvegicus [7] = assay: Mean survival time of rats after skin allograft (oral administration) at 1 mg/kg; format: functional
How it was run: as §1, with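 “5% (hydroxypropyl)methylcellulose” for “20% (hydroxypropyl)-β-cyclodextrin”, “orally,” for “ip”, “SD.” for “SD, n = 4–5, Mann-Whitney U test.”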

Rattus norvegicus [8] = assay: Mean survival time of rats after skin allograft (oral administration) at 30 mg/kg; format: functional
How it was run: as §1, with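 “5% (hydroxypropyl)methylcellulose” for “20% (hydroxypropyl)-β-cyclodextrin”, “orally,” for “ip”, “SD.” for “SD, n = 4–5, Mann-Whitney U test.”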

Rattus norvegicus [9] = assay: Mean survival time of rats after skin allograft (oral administration) at 3 mg/kg; format: functional
How it was run: as §1, with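 “5% (hydroxypropyl)methylcellulose” for “20% (hydroxypropyl)-β-cyclodextrin”, “orally,” for “ip”, “SD.” for “SD, n = 4–5, Mann-Whitney U test.”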

Rattus norvegicus [10] = assay: Mean survival time of rats after skin allograft (intraperitoneal administration) at 0.1 mg/kg; format: functional; how it was run: as §1
Rattus norvegicus [11] = assay: Mean survival time of rats after skin allograft (intraperitoneal administration) at 0.3 mg/kg; format: functional; how it was run: as §1
Rattus norvegicus [12] = assay: Mean survival time of rats after skin allograft (intraperitoneal administration) at 1 mg/kg; format: functional; how it was run: as §1
Rattus norvegicus [13] = assay: Mean survival time of rats after skin allograft (oral administration) at 10 mg/kg; format: functional
How it was run: as §1, with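 “5% (hydroxypropyl)methylcellulose” for “20% (hydroxypropyl)-β-cyclodextrin”, “orally,” for “ip”, “SD.” for “SD, n = 4–5, Mann-Whitney U test.”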

Rattus norvegicus [14] = assay: Mean survival time of rats after skin allograft (intraperitoneal administration) at 10 mg/kg; format: functional; how it was run: as §1
Rattus norvegicus [15] = assay: Mean survival time of rats after skin allograft (intraperitoneal administration) at 20 mg/kg; format: functional; how it was run: as §1
Rattus norvegicus [16] = assay: Mean survival time of rats after skin allograft (intraperitoneal administration) at 30 mg/kg; toxic - animals died; format: ADME, organism-based; design: dose 30 mg/kg, route intraperitoneal; conditions: in vivo, ip; how it was run: as §1
Rattus norvegicus [17] = assay: Mean survival time of rats after skin allograft (intraperitoneal administration) at 1 mg/kg; toxic - animals died; format: ADME, organism-based; design: dose 1 mg/kg, route intraperitoneal; conditions: in vivo, ip; how it was run: as §1
Rattus norvegicus [18] = assay: Mean survival time of rats after skin allograft (intraperitoneal administration) at 20 mg/kg; toxic - animals died; format: ADME, organism-based; design: dose 20 mg/kg, route intraperitoneal; conditions: in vivo, ip; how it was run: as §1
Rattus norvegicus [19] = assay: Mean survival time of rats after skin allograft (intraperitoneal administration) at 30 mg/kg; format: functional; how it was run: as §1
Rattus norvegicus [20] = assay: Mean survival time of rats after skin allograft (intraperitoneal administration) at 100 mg/kg; toxic - animals died; format: ADME, organism-based; design: dose 100 mg/kg, route intraperitoneal; conditions: in vivo, ip; how it was run: as §1
Rattus norvegicus [21] = assay: Mean survival time of rats after skin allograft (oral administration) at 30 mg/kg; toxic - animals died; format: ADME, organism-based; design: dose 30 mg/kg, route oral; conditions: in vivo
How it was run: as §1, with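 “5% (hydroxypropyl)methylcellulose” for “20% (hydroxypropyl)-β-cyclodextrin”, “orally,” for “ip”, “SD.” for “SD, n = 4–5, Mann-Whitney U test.”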

SMILES: CCCCCCCCCCCCCCC(N)(CO)CO
IC50 [1]: 5.9 nM
IC50 (Mus musculus): > 1000 nM
MST (Rattus norvegicus [2]): 44.4 days
MST (Rattus norvegicus [3]): Toxic
MST (Rattus norvegicus [4]): 10.3 days
MST (Rattus norvegicus [5]): 13.6 days
MST (Rattus norvegicus [6]): Toxic
MST (Rattus norvegicus [7]): 24.4 days
MST (Rattus norvegicus [8]): 52.2 days
MST (Rattus norvegicus [9]): 36.4 days
MST (Rattus norvegicus [10]): 11.2 days
MST (Rattus norvegicus [11]): 23.1 days
MST (Rattus norvegicus [12]): 39 days
MST (Rattus norvegicus [13]): 46.4 days

SMILES: CCCCCCCCCCCCC/C=C/C[C@@H](O)[C@H](O)C(N)(CO)CO
IC50 [1]: 56 nM
MST (Rattus norvegicus [2]): 9.8 days
MST (Rattus norvegicus [14]): 14 days
MST (Rattus norvegicus [12]): 8.2 days
MST (Rattus norvegicus [15]): 16.6 days
MST (Rattus norvegicus [16]): Toxic

IC50 [1]: 3.6 nM
SMILES: CCCCCCCCCCCCC/C=C/C[C@H]1OC(=O)[C@](N)(CO)[C@@H]1O

IC50 [1]: 440 nM
SMILES: CCCCCCCCCCC(N)(CO)CO

SMILES: CCCCCCC(=O)CCCCCC/C=C/C[C@@H](O)[C@H](O)[C@@](N)(CO)C(=O)O [MYRIOCIN]
IC50 [1]: 3 nM
MST (Rattus norvegicus [17]): Toxic

IC50 [1]: 3700 nM
SMILES: CCCCCCCCC(N)(CO)CO

IC50 [1]: 270 nM
SMILES: CCCCCCCCCCCCC(N)(CO)CO

SMILES: CCCCCCCCCCCCCCCCC(N)(CO)CO
IC50 [1]: 10 nM
MST (Rattus norvegicus [2]): 41.8 days
MST (Rattus norvegicus [18]): Toxic
MST (Rattus norvegicus [10]): 10.5 days
MST (Rattus norvegicus [11]): 14.3 days
MST (Rattus norvegicus [12]): 38.5 days

IC50 [1]: 10 nM
SMILES: CCCCCCCCCCCCC/C=C/C[C@H]1OC(=O)[C@](N)(CO)[C@H]1O

SMILES: C/C=C/C[C@@H](C)[C@@H](O)[C@H]1C(=O)N[C@@H](CC)C(=O)N(C)CC(=O)N(C)[C@@H](CC(C)C)C(=O)N[C@@H](C(C)C)C(=O)N(C)[C@@H](CC(C)C)C(=O)N[C@@H](C)C(=O)N[C@H](C)C(=O)N(C)[C@@H](CC(C)C)C(=O)N(C)[C@@H](CC(C)C)C(=O)N(C)[C@@H](C(C)C)C(=O)N1C [CYCLOSPORINE]
MST (Rattus norvegicus [7]): 8.5 days
MST (Rattus norvegicus [8]): 20.5 days
MST (Rattus norvegicus [9]): 10.3 days
MST (Rattus norvegicus [12]): 7.6 days
MST (Rattus norvegicus [19]): 19.4 days
MST (Rattus norvegicus [13]): 13.5 days

IC50 [1]: 12 nM
SMILES: CCCCCCCCCCCCCC(N)(CO)CO

IC50 [1]: 1600 nM
SMILES: CCCCCCCCCCCCCCCCCCCCCCC(N)(CO)CO

SMILES: CCCCCCC(O)CCCCCC/C=C/C[C@@H](O)[C@H](O)[C@@](N)(CO)C(=O)O (stereo partly specified)
IC50 [1]: 6.3 nM
MST (Rattus norvegicus [17]): Toxic
MST (Rattus norvegicus [10]): 7.6 days
MST (Rattus norvegicus [11]): 9.6 days

SMILES: CCCCCCC(O)CCCCCCCCC[C@@H](O)[C@H](O)C(N)(CO)CO (stereo partly specified)
IC50 [1]: 1630 nM
MST (Rattus norvegicus [2]): 11 days
MST (Rattus norvegicus [20]): Toxic
MST (Rattus norvegicus [14]): 12.2 days
MST (Rattus norvegicus [12]): 9.2 days
MST (Rattus norvegicus [19]): 12.5 days

SMILES: CCCCCCCCCCCCC/C=C/C[C@@H](O)[C@H](O)[C@@](N)(CO)C(=O)O
IC50 [1]: 1.2 nM
MST (Rattus norvegicus [17]): Toxic
MST (Rattus norvegicus [10]): 9 days
MST (Rattus norvegicus [11]): 10.6 days

SMILES: CCCCCCCCCCCCCCCC[C@@H](O)[C@H](O)C(N)(CO)CO
IC50 [1]: 320 nM
MST (Rattus norvegicus [2]): 9.2 days
MST (Rattus norvegicus [14]): 11.8 days
MST (Rattus norvegicus [12]): 8.2 days
MST (Rattus norvegicus [15]): 15 days
MST (Rattus norvegicus [16]): Toxic

SMILES: CCCCCCC(O)CCCCCC/C=C/C[C@@H](O)[C@H](O)C(N)(CO)CO (stereo partly specified)
IC50 [1]: 4.7 nM
MST (Rattus norvegicus [2]): 9.2 days
MST (Rattus norvegicus [14]): 11.8 days
MST (Rattus norvegicus [12]): 8.2 days
MST (Rattus norvegicus [15]): 13.4 days
MST (Rattus norvegicus [16]): Toxic

IC50 [1]: 190 nM
SMILES: CCCCCCCCCCCCCCCCCCCCC(N)(CO)CO

SMILES: CCCCCCCCCCCCCCCCCCC(N)(CO)CO
IC50 [1]: 12 nM
MST (Rattus norvegicus [2]): 17.6 days
MST (Rattus norvegicus [3]): Toxic
MST (Rattus norvegicus [11]): 11.2 days
MST (Rattus norvegicus [12]): 14.8 days

SMILES: CCCCCCCCCCCCCCCC(N)(CO)CO
IC50 [1]: 2.9 nM
MST (Rattus norvegicus [3]): Toxic
MST (Rattus norvegicus [4]): 18.8 days
MST (Rattus norvegicus [5]): 28.5 days
MST (Rattus norvegicus [7]): 35.5 days
MST (Rattus norvegicus [21]): Toxic
MST (Rattus norvegicus [9]): 47 days
MST (Rattus norvegicus [13]): 8.3 days
